Assay results collected from several papers.
Each line is one published result; the experiments were not run side by side.
Target: Serine/threonine-protein kinase Nek7 (NEK7, Homo sapiens, UniProt Q8TDX7)

| SMILES | observed | method | tested at | remaining binding [%] |
| --- | --- | --- | --- | --- |
| CC(=O)N1CCC(c2ccc(C(=O)NC3=NCCN3)cc2C(F)(F)F)CC1 | cell-free assay | competition with immobilised ligand | 1 µM | 100 |
| CC1CCCN1c1nccc(-c2cnn3ncccc23)n1 (stereo not drawn) | binding |  | 1 µM | 100 |
| O=C(Nc1c[nH]nc1C(=O)NC1CCNCC1)c1cc(F)cc(F)c1 | binding | competition with immobilised ligand | 1 µM | 100 |
| COc1ccnn2ncc(-c3ccnc(N(C)C)n3)c12 | binding |  | 1 µM | 100 |
| COc1ncc2cc3ccccc3nc2c1C#N | cell-free assay | competition with immobilised ligand | 5 µM | 100 |
| O=C(NCCCN1CCOCC1)c1ccc(Nc2ncc(Cl)c(-c3ccc(Cl)s3)n2)cc1 | binding | competition with immobilised ligand | 1 µM | 1.2 |
| COc1cnc(Nc2cccc(S(N)(=O)=O)c2)nc1N1CCN(c2ccccc2)C(=O)C1 | binding | competition with immobilised ligand | 1 µM | 91 |
| CC(=O)C1=C(C)N(c2cccc(C(F)(F)F)c2)C(=O)N[C@@H]1c1ccc(C#N)nc1 | cell-free assay | competition with immobilised ligand | 1 µM | 100 |
| CNC(=O)[C@@H]1CC[C@@H](n2c(-c3ccc4cnccc4c3)nc3ccc(C(=O)NCc4cccc(C(N)=O)c4)cc32)C1 | binding | competition with immobilised ligand | 1 µM | 92 |
| O=C(N1CCS(=O)(=O)CC1)N1C[C@H](c2ccc(OC(F)(F)F)cc2)C[C@H](c2nc(C3CC3)no2)C1 | cell-free assay | competition with immobilised ligand | 1 µM | 100 |
| Nc1ncc2c(n1)-c1c([nH]c3ccc(C#CC4CC4)cc13)CCCC2 | binding | competition with immobilised ligand | 1 µM | 88 |
| CN(c1nccc(-c2cnn3ncccc23)n1)C1CC1 | binding |  | 1 µM | 100 |
| c1cncc(-c2cccc(Nc3nccc(NC4CCCCC4)n3)c2)c1 | binding | competition with immobilised ligand | 10 µM | 79 |
| O=C(NCCCC1CCCCC1)c1ccc(CNC(=O)c2cnn(-c3ccccc3)c2C(F)(F)F)cc1 | cell-free assay | competition with immobilised ligand | 0.1 µM | 97 |
| CN(C)c1nccc(-c2cnc3ncccn23)n1 | binding |  | 1 µM | 90 |
| C[C@@H](c1ccc(-n2cnc3c(N)ncnc32)cc1)N1CCc2nn(C)c(Cc3ccccc3)c2C1=O | binding | competition with immobilised ligand | 0.1 µM | 94 |
| C[C@H]1CCN(c2nccc(-c3cnn4ncccc34)n2)C1 | binding |  | 1 µM | 100 |
| Cc1cnc(Nc2ccc(C(=O)N3CCC(N4CCCC4)CC3)cc2)nc1-c1cc2ccccc2s1 | binding | competition with immobilised ligand | 1 µM | 0.7 |
| Cc1nc(C2CCN(C(=O)c3ccc(OC(F)(F)F)cc3N)CC2)c2ncc(N3CCN(C)CC3)cc2n1 | cell-free assay | competition with immobilised ligand | 1 µM | 100 |
| O=C(c1ccc(Nc2ncc(Cl)c(-c3ccc(Cl)s3)n2)cc1)N1CCC(N2CCCC2)CC1 | binding | competition with immobilised ligand | 1 µM | 1.4 |
| CN(C)c1nccc(-c2cnn3ncccc23)n1 | binding |  | 1 µM | 92 |
| CC(=O)Nc1c(C(C)=O)c(=O)n(C)c2nc(-c3ccc(Cl)cc3Cl)c(-c3ccc(Cl)cc3)cc12 | cell-free assay | competition with immobilised ligand | 1 µM | 100 |
| N[C@H]1CCN(c2nccc(-c3cnn4ncccc34)n2)C1 | binding |  | 1 µM | 100 |
| COc1cccc(CNC(=O)c2nc3scc(COCc4ccc(C(=O)O)cc4)c3c(=O)[nH]2)c1 | cell-free assay | competition with immobilised ligand | 1 µM | 100 |
